RAD52 anneal inh = RAD52 DNA annealing inhibitors, primary screen, biochemical, FRET, single point, set 2. AID 651710, 2012. hit rate 0.46% among 360,000. recombinant RAD52 DNA annealing, FRET fluorescence. inhibition, % at 18.7 µM. DNA repair protein RAD52 homolog (Homo sapiens), P43351;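 active means every replicate showing at least 50% inhibition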
RAD54 inh = inhibitors of human RAD54 branch migration, primary screen, biochemical, fluorescence, single point; hit rate 0.14% among 360,000; inhibition, % at 10.4 µM; RAD54 Holliday junction branch migration, FAM/BHQ fluorescence; DNA repair and recombination protein RAD54-like (Homo sapiens), Q92698; AID 602329, 2012;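 active means mean normalized replicate activity at least 40 and at least half of replicates scoring 40 or more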;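 further: 0% = median of neutral control wells and 100% = median of positive control wells; inhibitors cause a drop in the FAM fluorescence signal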
UBC13 polyUb = UBC13 polyubiquitin chain formation inhibitors, primary screen, biochemical, TR-FRET, uHTS; Ubiquitin-conjugating enzyme E2 N (Homo sapiens), P61088; inhibition, % at 20 µM; hit rate 0.47% among 330,000; in the data active means inhibition above about 45%, passing the limit was not always enough
Neddyl block = inhibitors of cullin neddylation, primary screen, biochemical, TR-FRET, uHTS, NAE and Ubc12; NEDD8-conjugating enzyme Ubc12 (Homo sapiens) + NEDD8-activating enzyme E1 regulatory …; calls only at 25 µM; hit rate 0.58% among 360,000; AID 651699, 2012; in the data active means inhibition above about 36%
Apaf1 inhib = inhibitors of human Apaf-1 apoptosome, primary screen, biochemical, DEVD-Rh110 fluorescence, uHTS; inhibition, % at 20 µM; AID 489030, 2010; hit rate 0.71% among 330,000; Apoptotic protease-activating factor 1 (Homo sapiens), O14727; reconstituted apoptosome caspase-3 activity; active means inhibition of at least 40% at 20 µM;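 further: plate controls were DMSO wells for no effect and DEVD-CHO caspase inhibitor wells for full effect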
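Assay system: Apoptosome proteins | Medium: pH 7.5 Hepes buffer with CHAPS, BSA, DTT | Also added: Cytochrome c and DEVD-Rh110 substrate | Times: 30 min plus 50 min, RT | Detection: Rhodamine 110 fluorescence at Ex 480/Em 540 nm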
DNA FID counter = compounds displacing fluorescent DNA intercalator, primary screen, artefact control for HCV NS3 helicase inhibitor project, biochemical, FID fluorescence | DNA fluorescent intercalator displacement | inhibition, % at 7.9 µM | hit rate 0.17% among 290,000 | AID 1845, 2009; in the data active means inhibition above about 37%;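 further: 0% = vehicle and 100% = reference compound; higher means more ethidium bromide displaced from hairpin DNA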
Apaf-1 inh conf = Apaf-1 inhibitors, single-dose retest, confirmation, biochemical, fluorescence, DEVD-Rh110, 20 µM; shares compounds with Apaf1 inhib; reconstituted apoptosome, caspase-3 DEVD-Rh110 fluorescence; inhibition, % at 20 µM; hit rate 25% among 1,800;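 active means mean inhibition of at least 40% at 20 µM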;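 further: plate controls were DMSO wells for no effect and DEVD-CHO caspase inhibitor control wells for full effect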
Rh110 interf inh = Rh110 fluorescence interference by putative Apaf-1 inhibitors, confirmation, artefact control for Apaf-1 inhibitor project, biochemical, 20 µM; shares compounds with Apaf1 inhib; quenched caspase reaction; activation (fluorescence interference), % at 20 µM; 1,800 tested, under 10 active;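 active means signal rise of 40% or more at 20 µM, treated as a fluorescence artifact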
Fluor interf inh = fluorescence interference of Apaf-1 inhibitor hits, dose response, artefact control for Apaf-1 inhibitor project; shares compounds with Apaf1 inhib; fluorescence interference counterscreen, Apaf-1 assay format; IC50, µM; 460 tested, under 10 active; call rule not given here
* marks the source's active call; other numbers are inactive results; i = inactive; . = no result given. An excerpt weighted towards active compounds, which were near 1.6% of everything screened.

SMILES	RAD52 anneal inh	RAD54 inh	UBC13 polyUb	Neddyl block	Apaf1 inhib	DNA FID counter	Apaf-1 inh conf	Rh110 interf inh	others
CC(C)COc1ccc(C(=O)Nc2scc(-c3ccc(Cl)cc3Cl)c2C(N)=O)cc1	.	-7	29	i	45*	4	20	8
O=C(COc1ccccc1)N1CCN=C1SCc1cccnc1	.	-8	-6	i	3	0	.	.
COC(=O)c1nn(-c2ccc(OC)cc2)c(=O)cc1NN	-22	.	-37	i	42*	-13	37	3
C#CCOCCOCCOCCNc1nc(N2CCN(C(=O)[C@H]([C@@H](C)CC)n3cc([C@@H](N)CC(C)C)nn3)CC2)nc(N2CCN(C(=O)[C@H](Cc3ccc(O)cc3)n3cc([C@@H](N)CC(C)C)nn3)CC2)n1	43	.	33	.	-5	34	.	.
CCN(c1ccccc1)c1cc2ccccc2c(=O)[nH]1	-6	1	-26	i	96*	-1	59*	5	Fluor interf inh=>100
Cc1ccc(N(C)S(=O)(=O)c2cccc(C(=O)Nc3ccc(C)cn3)c2)cc1	0	-2	16	i	45*	.	38	-2
COc1ccc(OC)c(-c2nnc3n2N=C(c2ccc(OC)c(OC4CCCC4)c2)CS3)c1	-16	1	28	i	38	.	.	.
O=C1C(NS(=O)(=O)c2ccc(Br)cc2)=C(N2CCCCC2)C(=O)c2ccccc21	-5	-2	-32	i	36	-3	.	.
C[C@@H]1CN([C@H](C)CO)C(=O)c2cc(NS(C)(=O)=O)ccc2O[C@@H](C)CCCCO[C@@H]1CN(C)Cc1ccc(C(=O)O)cc1	-2	1	.	.	.	.	.	.
O=C(COc1ccccc1)N1CCN=C1SCc1ccc(F)cc1	-15	0	15	i	56*	-9	5	-27
COCCn1c(N)c(C(=O)NCC2CCCO2)c2nc3ccccc3nc21 (stereo not drawn)	.	11	-1	.	75*	-14	30	5
C[C@@H](O)C#Cc1ccc([C@@H]2[C@H](CO)N3CCCCN(C(=O)c4ccc5c(c4)OCO5)C[C@@H]23)cc1	1	7	.	.	.	.	.	.
C[C@H](CO)N1C[C@H](C)[C@@H](CN(C)S(=O)(=O)c2cccs2)Oc2ccc(NC(=O)CCN3CCOCC3)cc2CC1=O	4	-5	.	.	.	.	.	.
C[C@H]1CCCCO[C@@H](CN(C)S(=O)(=O)c2ccccc2)[C@@H](C)CN([C@@H](C)CO)C(=O)c2cc(NS(=O)(=O)c3cn(C)cn3)ccc2O1	-7	-10	.	.	.	.	.	.
CC1CCN(C2=C(NS(=O)(=O)c3ccc(Br)cc3)C(=O)c3ccccc3C2=O)CC1	-2	7	-91	i	54*	-8	26	-3
CCCCNc1c(-c2ccc(OC)c(SC(C)CC)c2)nc2cc(C)ccn12 (stereo not drawn)	-5	5	37	.	49*	.	18	9
COc1ccc(NC(=O)N[C@@H]2CC[C@@H](CCNC(=O)c3cc(Cl)cc(Cl)c3)O[C@H]2CO)cc1	-6	-4	.	.	.	.	.	.
OCCNC(=S)Nc1ccc2nsnc2c1	-8	-1	-47	i	97*	1	13	4
COc1ccc(C(CNC(=O)c2cccc(NS(=O)(=O)c3ccc(C)c(F)c3)c2)N(C)C)cc1 (stereo not drawn)	3	-8	13	i	52*	.	37	-6
COCCN(C(=O)COC(=O)/C=C/c1ccc(C(F)(F)F)cc1)c1c(N)n(Cc2ccccc2)c(=O)[nH]c1=O	-10	7	-12	i	44*	.	6	3
O=C(O)c1ccc2c3c(ncnc13)-c1ccccc1C2=O	.	.	-46	.	44*	0	23	5

Compound activity deposited in PubChem by several laboratories.
